GASC-1 inh: human JMJD2C demethylase inhibition; Q9H3R0; GST-JMJD2C(1-420) H3K9me3 demethylation, DELFIA europium; inhibition, % at 2.35 µM; 330,000 tested, 0.069% active; AID 2099;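 active = more than half of a compound's replicate wells show inhibition beyond 50%, single wells judged on their own value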;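 note: signal counts dimethyl H3K9 product captured on neutravidin plate; 0% = median of DMSO wells and 100% = 0.3 times that DMSO median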
PP1 counter: PP1-alpha (human) inhibition in PP5 counter-screen. purified PP1alpha, OMFP fluorescence. inhibition, % at 6.7 µM. 320,000 tested, 0.9% active. AID 2235;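 active = inhibition above the mean inhibition of all tested compounds plus 3 SD, computed separately for each screening campaign, cut at about 15% in these data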
Target sequence (P62136 whole entry, looked up): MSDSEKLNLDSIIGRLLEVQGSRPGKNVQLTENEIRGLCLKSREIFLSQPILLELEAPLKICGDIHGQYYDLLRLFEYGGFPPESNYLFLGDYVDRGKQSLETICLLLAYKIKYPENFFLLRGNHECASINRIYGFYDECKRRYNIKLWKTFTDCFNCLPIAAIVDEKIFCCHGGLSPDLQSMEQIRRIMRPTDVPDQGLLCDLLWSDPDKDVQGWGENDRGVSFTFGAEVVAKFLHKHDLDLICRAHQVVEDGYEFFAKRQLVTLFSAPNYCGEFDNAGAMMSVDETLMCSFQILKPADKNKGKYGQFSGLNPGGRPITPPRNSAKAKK
m5-HT2A agonist: agonists of mouse serotonin 5-HT2A receptor (HTR2A); 360,000 tested, 0.66% active; activation, % at 7.6 µM; CHO-K1 mHTR2A beta-arrestin complementation, luminescence; percent of 30 µM serotonin response;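 active = activation above a run cutoff, the mean activation of all tested compounds plus 3 SD, cut at about 14% in these data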;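 note: 0% = plate median of compound wells and 100% = 30 µM serotonin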
PP5 primary: blocks human protein phosphatase 5 activity | P53041 | purified PP5c, OMFP substrate fluorescence | inhibition, % at 6.7 µM | 320,000 tested, 0.18% active | AID 1987;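 active = inhibition above the campaign's mean inhibition across all tested compounds plus 3 SD, cut at about 9.5% in these data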;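 note: 0% = DMSO only and 100% = 100 µM cantharidin control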
T cell modulator: T cell immune modulation candidate | 2C CD8+ T cell-vesicle binding, flow cytometry; hits give low values | response (vesicle binding), % at 7 µM | 330,000 tested, 0.068% active | AID 2052;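 active = response, share of CD8 T cells binding vesicles, and their 90th percentile fluorescence all below set limits, cut at about 80% in these data, passing the limit was not always enough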;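 note: values below 100% mean blocked vesicle binding to the CD8+ T cells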
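System: murine 2C transgenic CD8+ T lymphocytes; also added: QL9-loaded Drosophila micro-vesicles; times: binding 1.5 h at 37 °C; measured by: flow cytometry, PE anti-B7-1 (FL2) versus Alexa647 anti-CD8 (FL8), PFA-fixed; control set: Peptide-free naked vesicles (low) and QL9 vesicles with 0.7% DMSO vehicle (high)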
PP1 inh confirm: human PP1 phosphatase inhibition, confirmation; shares compounds with PP1 counter; purified PP1alpha, OMFP substrate fluorescence; inhibition, % at 6.7 µM; 1,900 tested, 52% active; AID 2358;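 active = mean PP1 inhibition above a set limit taken from the earlier primary screen, cut at about 15% in these data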
PP5 inh counter: counter-screen for PP1 inhibitors: human PP5 phosphatase inhibition; shares compounds with PP1 counter; purified PP5c, OMFP fluorescence; inhibition, % at 6.7 µM; 1,900 tested, 4% active; AID 2360;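 active = mean PP5 inhibition over triplicate wells above about 9.5% taken from the earlier PP1 screen, limit read from the data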
Active calls of the source: *; i = inactive; x = no result given. Only some compounds are listed: those with a hit (about 1.7% of all), similar ones and a draw of the others.

SMILES	GASC-1 inh	PP1 counter	m5-HT2A agonist	PP5 primary	T cell modulator	PP1 inh confirm	PP5 inh counter
Cc1ccc(C)c(N(CC(=O)N/N=C/c2ccc(-c3ccc([N+](=O)[O-])cc3)o2)S(=O)(=O)c2ccccc2)c1	3	3	0	2	46	x	x
COc1cc(/C=C/C(=O)Nc2nc3ccc(S(=O)(=O)NC(C)C)cc3s2)cc(OC)c1OC	7	25*	-2	2	83	32*	-6
O=C(Cc1csc(NC(=O)Nc2ccc(Cl)cc2)n1)NC1CCCC1	-2	24*	-6	4	128	19*	-3
O=C(O)c1ccccc1NS(=O)(=O)c1ccc(NN=Cc2ccccc2F)c([N+](=O)[O-])c1	6	x	6	x	540	x	x
Cc1cccc(NC(=O)Cn2c(C)c(C#N)c3ccccc32)c1C	0	21*	1	2	238	19*	-1
O=C(Nc1nnc(-c2ccc3c(c2)CCCC3)o1)c1ccc(Cl)cc1Cl	-3	32*	1	1	431	26*	-4
COc1ccc(CN2C=C3C(=O)C(C)(OC(=O)C4CCCC4)C(=O)C=C3C=C2c2ccsc2)cc1 (configuration not stated)	-2	14	1	7	389	x	x
CCn1c(=O)cc(SCC(=O)N2CCN(C3CCCCC3)CC2)c2ccccc21	140	30*	0	2	198	0	3
CC(C)C[C@@H]1COc2cc(N(C)CCO)ccc2S(=O)(=O)N1	x	x	2	x	x	x	x
CCOC(=O)Cc1cc(=O)n(-c2nc3ccccc3s2)[nH]1	3	44*	-2	0	305	-3	-5
CCCc1cc(=O)n(-c2nc3ccccc3s2)[nH]1	-3	9	-1	-4	106	x	x
COc1ccc(-c2nn(C)c(=O)c3ccccc23)cc1NC(=O)Cn1nc(-c2ccccc2)c2ccccc2c1=O	-2	24*	3	3	245	18*	-2
COc1ccc(-c2cccc(C3CC=CC4C3C(=O)N(Cc3ccccc3)C4c3ccc4ccccc4c3)c2)cc1 (configuration not stated)	-3	12	-1	1	230	x	x
CCCCn1c(/C=N/Nc2nc3ccccc3[nH]2)nc2ccccc21	3	21*	-8	5	284	12	-1
CC(C1CC2CCC1C2)n1c(COc2ccccc2F)nnc1SCC(N)=O (configuration not stated)	1	1	13	1	258	x	x
C/C=C\C=C/C(=O)Nc1cccc(C2=NOC3(C2)C[C@@H](C(N)=O)N(C(=O)COc2ccc(Cl)cc2)C3)c1 (some centres not stated)	6	19*	-2	3	319	-2	-4
COc1cc(NC(=O)CSc2nc(C3CC3)nc3ccccc23)cc(OC)c1	-5	19*	0	1	918	18*	-4
CC(C)(C)C(=O)Nc1scc(-c2ccc(-c3ccccc3)cc2)c1C(=O)O	-11	18*	3	-6	166	8	1
COc1cc(C2C(C(=O)c3ccco3)=C(O)C(=O)N2Cc2ccccc2)ccc1O (configuration not stated)	0	1	-1	0	108	x	x
C#CCOCCOCCOCCNc1nc(N2CCN(C(=O)CCCCCCCCCCNC(=O)[C@@H](CCSC)n3cc(CCO)nn3)CC2)nc(N2CCN(C(=O)CCCCCCCCCCNC(=O)[C@H](CO)n3cc(CCCCCN)nn3)CC2)n1	-19	49*	4	2	186	49*	0
NC(=O)CC(NC(=O)c1ccc(Br)cc1)c1ccc(N2CCN(c3ccc(F)cc3)CC2)c([N+](=O)[O-])c1 (configuration not stated)	0	21*	-11	-3	711	14	0
O=C(CN1C(=O)/C(=C/c2ccccc2)SC1=S)Nc1ncc(Cc2ccccc2)s1	0	22*	0	3	86	20*	-2
O=C(c1cccs1)N1N=C(c2ccccc2)CC1c1ccccc1O (configuration not stated)	5	25*	10	-5	276	19*	-3
CCc1ccccc1NC(=O)Nc1ccc(F)cc1F	-1	2	1	3	295	x	x
O=C(OCC(=O)N1CCOCC1)c1ccc(F)cc1Cl	-1	-2	-1	0	239	x	x
SMILES	GASC-1 inh	PP1 counter	m5-HT2A agonist	PP5 primary	T cell modulator	PP1 inh confirm	PP5 inh counter
Cc1ccc(NC(=O)Cn2nc(C(=O)Nc3ccc(C)cc3)ccc2=O)cc1	4	21*	-4	1	173	22*	-3
O=C(CNC(=O)c1cccc(F)c1)N/N=C/c1cc(Br)ccc1OC(=O)/C=C/c1ccco1	0	x	-2	x	x	x	x
Cc1cc(C)c(C(=O)COC(=O)c2nn(C)c(=O)c3ccccc23)cc1C	5	1	4	-2	583	x	x
CCCCN(C)C(=O)c1nc2ccccn2c1CN1CCN(c2cnccn2)CC1	12	19*	-2	2	85	-1	-1
O=[N+]([O-])c1ccc(N2N=C(c3ccco3)CC2c2ccccc2)cc1 (configuration not stated)	7	19*	-2	-3	214	2	-4
COc1ccc(-n2c(SCC(=O)O)nc3sc4c(c3c2=O)CCCC4)cc1	21	3	2	1	214	x	x
CCOC(=O)c1csc(N/N=C2\CCc3ccccc32)n1	36	19*	3	3	118	17*	-1
N#C/C(=C/c1ccc(-c2ccc(S(N)(=O)=O)cc2)o1)C(=O)Nc1ccccc1	-1	-1	-2	2	i	x	x
C=CCN(c1ccc(F)cc1)S(=O)(=O)c1cc(C(=O)NC2CC2)ccc1Cl	x	x	-3	x	x	x	x
O=C(C1=C[C@@H]2[C@H]3C(=O)N(c4ccccc4Cl)C(=O)[C@H]3[C@@H](C(=O)c3ccc(Cl)cc3)N2C=C1)c1ccccc1	-8	23*	x	3	836	18*	4
C/C=C\C=C\C(=O)N1CC2(CC(c3cccc(NC(=O)COc4ccc(Cl)cc4)c3)=NO2)C[C@H]1C(N)=O (some centres not stated)	-11	-1	-4	3	442	x	x
CC(=O)NC1(C(F)(F)F)C(=O)Nc2c1c(=O)[nH]c(=O)n2CCc1ccccc1 (configuration not stated)	-4	-4	6	2	152	x	x
C(=N\Nc1nc2ccccc2[nH]1)/c1ccccn1	-25	x	4	x	x	x	x
O=C(c1ccc(=O)[nH]c1)N(Cc1cccs1)C1(C(=O)NC2CCCC2)CCCCC1	4	19*	4	-1	375	-4	-5
CC(C)(O)c1ccccc1CC[C@@H](SCC1(CC(=O)O)CC1)c1cccc(/C=C/c2ccc3ccc(Cl)cc3n2)c1	7	35*	3	1	290	43*	-2
CCC[C@H]1CC(=O)C=C(c2ccsc2)ON1C(=O)OC(C)(C)C	x	x	-5	x	x	x	x
Cc1ccc(NC(=O)C(OC(=O)c2ccc(C=O)cc2)c2ccccc2)cc1Cl (configuration not stated)	4	22*	-3	2	114	12	-3
O=C(Cn1cnc2ccccc2c1=O)Nc1nc2ccccc2s1	0	2	2	2	185	x	x
CCCCCCSc1cccc(-c2nc3cc(C)ccn3c2NCc2ccccc2)c1	9	19*	-3	3	x	4	0

Screening results: PubChem BioAssay, several laboratories
